Data as given in ChEMBL document CHEMBL3098014 (Bioorg Med Chem, 2014).

What was measured:
Transporter = Transporter (Rattus norvegicus, UniProt Q63380); test: Displacement of [3H]-dopamine from rat cerebral cortex NET after 7 mins; assay type: tissue-based
[1] = biological target: Sodium-dependent serotonin transporter (Rattus norvegicus, UniProt P31652); test: Displacement of [3H]5-HT from rat cerebral cortex SERT after 10 mins; assay type: tissue-based
Method in brief: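 Rat cerebral cortex tissue. Inhibition of [3H]5-HT (27.9 Ci/mmol) uptake, accumulation measured over 10 min. Drug stocks included an added 0.01% (w/v) BSA. Five or more triplicate concentrations bracketing the IC50, converted to Ki by Cheng-Prusoff. Mean ± SEM from three to eight independent experiments.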

[2] = biological target: Sodium-dependent dopamine transporter (Rattus norvegicus, UniProt P23977); test: Displacement of [3H]-dopamine from rat striatum DAT after 5 mins
Sodium-dependent dopamine transporter, sequence (P23977 whole entry): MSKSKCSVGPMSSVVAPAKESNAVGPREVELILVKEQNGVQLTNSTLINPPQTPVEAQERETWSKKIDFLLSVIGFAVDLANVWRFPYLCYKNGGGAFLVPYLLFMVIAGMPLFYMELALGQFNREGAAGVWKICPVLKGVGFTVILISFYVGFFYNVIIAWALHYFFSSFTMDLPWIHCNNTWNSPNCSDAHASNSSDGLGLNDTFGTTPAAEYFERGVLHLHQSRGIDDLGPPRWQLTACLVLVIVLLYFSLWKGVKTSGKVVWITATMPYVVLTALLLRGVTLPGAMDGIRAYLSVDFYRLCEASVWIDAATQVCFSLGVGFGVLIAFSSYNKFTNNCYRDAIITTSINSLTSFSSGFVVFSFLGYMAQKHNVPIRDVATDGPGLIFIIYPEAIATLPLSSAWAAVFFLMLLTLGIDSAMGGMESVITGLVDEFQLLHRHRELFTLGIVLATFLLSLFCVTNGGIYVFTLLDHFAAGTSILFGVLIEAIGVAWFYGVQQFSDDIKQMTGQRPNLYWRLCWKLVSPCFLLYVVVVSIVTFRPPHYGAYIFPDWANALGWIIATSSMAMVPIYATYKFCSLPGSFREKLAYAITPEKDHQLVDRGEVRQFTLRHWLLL
Method in brief: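 Uptake inhibition in rat striatal tissue: [3H]dopamine (45.0 Ci/mmol) accumulation measured over 5 min. Drug stocks contained an extra 0.01% (w/v) BSA. At least five concentrations, each in triplicate, spaced evenly around the IC50. IC50 converted to Ki via Cheng-Prusoff. Average ± SEM of three to eight independent experiments.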

Transporter, sequence (Q63380 whole entry): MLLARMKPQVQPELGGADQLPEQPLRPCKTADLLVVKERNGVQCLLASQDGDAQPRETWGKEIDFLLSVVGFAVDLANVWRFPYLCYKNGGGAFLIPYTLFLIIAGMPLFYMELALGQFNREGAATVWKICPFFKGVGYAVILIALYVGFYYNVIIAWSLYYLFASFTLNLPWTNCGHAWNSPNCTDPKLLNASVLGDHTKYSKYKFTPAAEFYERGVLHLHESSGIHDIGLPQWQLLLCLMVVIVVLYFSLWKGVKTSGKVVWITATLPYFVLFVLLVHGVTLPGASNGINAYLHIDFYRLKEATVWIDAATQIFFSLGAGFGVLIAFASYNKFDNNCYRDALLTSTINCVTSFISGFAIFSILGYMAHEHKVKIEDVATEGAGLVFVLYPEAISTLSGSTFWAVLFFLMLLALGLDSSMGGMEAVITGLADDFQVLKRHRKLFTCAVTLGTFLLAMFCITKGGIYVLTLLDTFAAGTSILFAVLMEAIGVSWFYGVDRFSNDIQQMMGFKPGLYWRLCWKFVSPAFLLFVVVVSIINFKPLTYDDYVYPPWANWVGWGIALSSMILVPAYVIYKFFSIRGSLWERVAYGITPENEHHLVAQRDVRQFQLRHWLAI
Sodium-dependent serotonin transporter, sequence (P31652 whole entry): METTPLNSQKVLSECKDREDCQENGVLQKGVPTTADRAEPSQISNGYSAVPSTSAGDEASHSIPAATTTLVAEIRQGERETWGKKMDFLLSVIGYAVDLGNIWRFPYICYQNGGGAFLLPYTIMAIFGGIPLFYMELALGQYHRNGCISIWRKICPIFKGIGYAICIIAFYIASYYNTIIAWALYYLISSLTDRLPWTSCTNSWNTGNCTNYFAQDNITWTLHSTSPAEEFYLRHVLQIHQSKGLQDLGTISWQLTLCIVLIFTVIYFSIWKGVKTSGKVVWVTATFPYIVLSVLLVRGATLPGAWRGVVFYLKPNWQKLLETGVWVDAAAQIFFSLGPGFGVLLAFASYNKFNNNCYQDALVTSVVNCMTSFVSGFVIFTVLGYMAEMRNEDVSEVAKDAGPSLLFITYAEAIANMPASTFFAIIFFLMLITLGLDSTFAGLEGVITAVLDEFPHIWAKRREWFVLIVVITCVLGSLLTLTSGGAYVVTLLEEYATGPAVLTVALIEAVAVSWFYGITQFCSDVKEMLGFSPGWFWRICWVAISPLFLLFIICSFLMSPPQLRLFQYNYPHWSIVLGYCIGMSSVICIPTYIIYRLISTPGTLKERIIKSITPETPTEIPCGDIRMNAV

SMILES	Ki (Transporter) [µM]	Ki [1] [µM]	Ki [2] [µM]
Nc1ccc(CN[C@H]2CC[C@@H](C(c3ccccc3)c3ccccc3)OC2)cc1	0.0126		
Oc1ccc(CN[C@H]2CC[C@@H](Cc3ccccc3)OC2)cc1	0.24	2.5	
Oc1ccc(CN[C@@H]2CO[C@H](C(c3ccccc3)c3ccccc3)C2)cc1	1.51	1.15	0.943
Oc1ccc(CCN[C@@H]2CO[C@H](C(c3ccccc3)c3ccccc3)C2)cc1	0.165	0.15	0.26
COc1ccc(CCN[C@@H]2CO[C@H](C(c3ccccc3)c3ccccc3)C2)cc1	0.198	0.358	0.266
Fc1ccc(CCN[C@@H]2CO[C@H](C(c3ccccc3)c3ccccc3)C2)cc1	0.196	1.35	0.586
c1ccc(CCN[C@@H]2CO[C@H](C(c3ccccc3)c3ccccc3)C2)cc1	0.427	2.05	0.642
Oc1ccc(CN[C@H]2CO[C@H](C(c3ccccc3)c3ccccc3)C2)cc1	0.975	0.408	3.69
c1ccc(CCN[C@H]2CO[C@H](C(c3ccccc3)c3ccccc3)C2)cc1	0.739	0.844	0.454
Oc1ccc(CN[C@@H]2CO[C@H](C(c3ccc(F)cc3)c3ccc(F)cc3)C[C@H]2O)cc1	0.0042	0.0584	0.0384
Fc1ccc(C(c2ccc(F)cc2)[C@@H]2CC[C@H](NCc3ccc4c(c3)CCO4)CO2)cc1	0.0061	0.003	0.0112
Nc1ccc(CN[C@H]2CC[C@@H](C(c3ccc(F)cc3)c3ccc(F)cc3)OC2)cc1	0.0084	0.0691	0.0325
Oc1ccc(CN[C@H]2CC[C@@H](CC(c3ccccc3)c3ccccc3)OC2)cc1	0.181	0.346	0.245
Oc1ccc(CN[C@H]2CC[C@@H](CCC(c3ccccc3)c3ccccc3)OC2)cc1	0.0377	0.473	0.0457
